# Compound activity deposited in PubChem BioAssay by several laboratories.
# An excerpt weighted towards active compounds, which were near 2.1% of everything screened.
# RBBP9 inh: human RBBP9 hydrolase inhibition | recombinant RBBP9, FP-Rh probe fluorescence polarization | 220,000 compounds, 0.2% hits | inhibition, % at 7.94 µM | O75884;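 active = inhibition above the campaign mean of all tested compounds plus 3 SD, cut at about 14% in these data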;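 note: plate controls were DMSO wells with RBBP9 for no effect and wells lacking RBBP9 protein for full effect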
# Target sequence (O75884 whole entry, looked up): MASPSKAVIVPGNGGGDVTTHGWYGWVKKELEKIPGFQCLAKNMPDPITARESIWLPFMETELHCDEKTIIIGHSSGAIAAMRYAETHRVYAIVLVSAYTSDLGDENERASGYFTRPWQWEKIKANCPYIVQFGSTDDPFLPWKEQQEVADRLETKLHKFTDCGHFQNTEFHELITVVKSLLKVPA
#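 Test system – recombinant human RBBP9 · Input – RBBP9 2.5 µM in dispensing solution, pre-mixing · Medium – Tris buffer pH 8.0, NaCl, Pluronic · Schedule – preincubation 30 min plus labeling 45 min at 25 °C · Measured by – fluorescence polarization · Measure – % inhibition · Controls – DMSO and no-protein wells · Replicates – one well per compound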
# PKD1 inh: inhibitors of human PKD1 kinase | Q15139 | PKD1 kinase fluorescence polarization assay | inhibition, % (concentration not given with the values) | 200,000 compounds, 0.056% hits; in the data active = inhibition above about 50%
# Insulin prom inh: TRM-6 insulin promoter activity inhibition | 130,000 compounds, 0.9% hits | TRM-6 cells, insulin promoter-eGFP reporter, imaging; reporter expression induced with tamoxifen | AID 1273 | inhibition, % at 2 µM;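 active = inhibition above the mean plus 3 SD, with well images judged a real hit on visual review, cut at about 60% in these data, passing the limit was not always enough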
# Ins promoter up: MIN6 insulin promoter up-regulation; MIN6 insulin promoter-GFP reporter, high-content imaging; hits give high values; z-score at 5 µM; 190,000 compounds, 0.3% hits; AID 1625;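 active = z-score above 3 at 5 µM with at least 500 cells counted in the well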
# Arbovirus inh: antivirals against arbovirus infection | arbovirus infection cell-based antiviral screen | inhibition, % at 10 µM | 200,000 compounds, 0.37% hits; in the data active = inhibition above about 30%
# Autophagy HCS: modulators of autophagy; AID 463193; 190,000 compounds, 0.98% hits; MEF GFP-LC3 puncta imaging; test concentration mostly 10 µM; calls only at 10 µM (by protocol);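 active = percentage of spot-positive cells more than 3 SD above its plate mean, without a fluorescence outlier flag or 80% toxicity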;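 note: spot-positive cell cutoff set from DMSO-treated cells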
# * = called active by the depositor; i = inactive; ? = inconclusive; nt = not tested or not shown; + = active, no number.
SMILES,RBBP9 inh,PKD1 inh,Insulin prom inh,Ins promoter up,Arbovirus inh,Autophagy HCS
CC(=O)N1CCN(Cc2nc3cc(NC(=O)c4ccccc4)ccc3n2C)CC1,-9,-3,0,3.4*,3,i
CCOc1ccc2nc(NC(=S)N(C)C)sc2c1,-5,1,34,1.1,-23,+
CCCc1cc(=O)[nH]c(/N=C(/NC(=O)C(C)N2C(=O)c3ccccc3C2=O)Nc2ccccc2)n1 (stereo not given),6,-9,-7,nt,3,i
COC(=O)c1ccccc1NC(=S)NC(=O)c1ccccc1C,-6,-8,nt,0.32,9,i
Cc1onc(-c2c(Cl)cccc2Cl)c1C(=O)N1CCSCC1,-1,nt,nt,0.66,nt,nt
CCOC(=O)COc1cccc2c(=O)n(CC(=O)NCCc3ccc(OC)c(OC)c3)ccc12,-9,-5,20,3.6*,-2,i
COc1cc2c3nnc(-c4ccc(F)cc4)c-3cn(Cc3ccccc3F)c2cc1OC,-4,1,i,6.3*,-5,+
COc1ccc2[nH]cc(CCNS(=O)(=O)c3ccc(NC(C)=O)cc3)c2c1,6,3,nt,0.15,-5,+
Clc1ccc2c(N/N=C/c3ccc(Br)cc3)ccnc2c1,-2,-14,92*,-0.42,-5,i
CCN(C=NC1=NN(c2cccc(C(F)(F)F)c2)CC1)CC,-4,-6,62*,-0.47,-14,i
c1ccc(-c2noc(-c3cccnc3)n2)nc1,0,3,89*,0.58,-7,i
CCCc1nnc(NC(=O)CCC(=O)N2CCN(S(=O)(=O)c3ccc(F)cc3)CC2)s1,5,nt,nt,-0.6,nt,nt
CCC(=O)N1C(=O)C2(Nc3ccccc3N2)c2ccccc21,-3,-7,-8,0.58,-2,i
CCC1OC23CCCCC2C(C#N)(C(=N)O3)C1(C#N)C#N (stereo not given),-4,-12,59,0.54,5,i
COc1ccc(N2CCN(C(=O)Cn3cnc4c(cnn4-c4ccccc4)c3=O)CC2)cc1,-6,3,36,-0.98,1,i
Cc1ccc(-c2nnn(CCC(=O)N3CCCCC3C)n2)cc1 (stereo not given),-1,-9,71*,0.07,-3,i
Cc1cccc(C)c1NC(=O)c1sccc1SCc1cccc(C(F)(F)F)c1,-8,-3,-60,nt,-7,i
O=C(CCCOc1ccc(Cl)cc1Cl)n1nnc2ccccc21,2,-2,15,-0.12,0,i
CS(=O)(=O)N1CCN(C(=O)COc2ccc3ccccc3c2)CC1,-3,nt,nt,-1.3,nt,nt
O=C(Nc1ccc(C(=O)O)cc1)/C(=C\c1ccc2c(c1)OCO2)NC(=O)c1ccccc1,0,-7,80*,0.08,6,i
COc1cc(/C=C/C(=O)O)cc(S(=O)(=O)NCC2CCCO2)c1OC (stereo not given),1,nt,nt,-0.38,nt,nt
COCCNC(=O)Cc1ccc(F)cc1,-5,4,36,3*,-4,i
COCCn1c(SCC(=O)NCc2ccco2)nnc1C(C)C,-13,-8,-307,nt,-5,i
CN1CCN(c2ccc(NC(=O)COc3ccccc3[N+](=O)[O-])cc2)CC1,-1,-5,26,0.5,2,i
CC(C)(C)C(=O)c1sc2nc(-c3cccs3)cc(C(F)(F)F)c2c1N,-6,3,-36,nt,3,+
SMILES,RBBP9 inh,PKD1 inh,Insulin prom inh,Ins promoter up,Arbovirus inh,Autophagy HCS
CCC(=O)Nc1ccc2c(c1)ncn2-c1ccccc1,-11,-1,-20,5*,-1,i
CCOc1ccc(-c2cc(C(=O)N3CCN(C)CC3)c3ccccc3n2)cc1,-7,-2,nt,0.77,-1,i
c1cc2c3c(cccc3c1)C(N1CCCCC1)=N2,3,-11,87*,-0.11,5,i
FC(F)(F)Oc1ccc(Nc2nc3ccccc3o2)cc1,-4,-5,31,0.33,3,i
Cc1cc(C(F)F)n2nc(C(=O)Nc3ccc(S(=O)(=O)N4CCCCCC4)cc3)nc2n1,-1,-10,100*,nt,18,i
CN1/C(=C/C(=O)c2ccc(Cl)cc2)Sc2cc3c(cc21)OCO3,-1,-7,-52,-0.73,-15,+
COC(=O)c1cn(-c2ccccc2)c(C)c1C(=O)OC,-11,-10,i,nt,-6,i
CCOC(=O)C1CCCN(c2c(N3CCN(c4ccccn4)CC3)c(=O)c2=O)C1 (stereo not given),0,-11,86*,0.32,2,i
[O-][N+]1=c2ccc(Nc3ccccc3)cc2=NC12CCCCC2,0,-1,nt,-0.35,-31,i
Cc1ccc(-c2nnc(N3CCN(C(=O)COc4cccc(C)c4)CC3)c3ccccc23)cc1,-9,nt,nt,-0.48,nt,nt
CCN1/C(=C/c2cc[n+](C)cc2)C=Cc2cc(C)ccc21,-2,-6,-96,?,-10,i
Cc1ccccc1CSc1nnc(NC(=O)C2COc3ccccc3O2)s1 (stereo not given),-1,-7,nt,-0.13,48*,i
CC(C)c1cc(C(=O)Nc2ccc3c(c2)OCO3)no1,-2,-6,80*,0.31,-15,i
CN(C(=O)CSc1nnc(NCc2ccccc2)s1)C1CCS(=O)(=O)C1 (stereo not given),-12,3,-19,0.05,1,i
N#C/C(=C/c1ccc(-c2ccc(S(N)(=O)=O)cc2)o1)c1nc2ccccc2s1,-10,10,-257,nt,-24,+
COCCCn1cnc2c(c1=O)c1nc3ccccc3nc1n2-c1ccccc1,-5,-15,91*,nt,-6,i
Cc1ccc(NC(=O)/C=C/c2ccc([N+](=O)[O-])s2)c(C)c1,-9,-10,-179,13*,-13,i
Cc1ccc(C)c(S(=O)(=O)N2C(=S)NC(=O)C2C(C)C)c1 (stereo not given),1,0,80*,-0.01,13,i
CC(=O)c1cccc(NC(=O)Nc2c(C)nn(C)c2C)c1,-5,7,10,0.19,19,+
CCC(C)C(=O)Nc1nccs1 (stereo not given),1,1,15,-0.66,6,i
COC(=O)c1cc(Cl)c(NC(=O)c2cc(OC)c(OC)c(OC)c2)cc1OC,-1,-2,-18,-0.01,-3,i
Cc1cc(C)c(S(C)(=O)=O)c(N(C)NC(=O)c2c(F)cccc2F)n1,-5,-2,0,-0.27,-1,i
CCOc1ccc(N=Nc2c(N)[nH][nH]c2=O)cc1,7,-8,10,0.4,-2,i
Cc1cc(N)n(-c2ccc(C(=O)O)cc2)n1,-12,-1,nt,0.21,-2,i
Cc1nn(-c2cc(C(F)(F)F)ccc2Cl)c2nc(C(F)(F)F)[nH]c(=O)c12,-4,-1,9,nt,42*,i
CC(C)c1ccc(N2C(=O)CC(NNC(=O)c3ccccc3Cl)C2=O)cc1 (stereo not given),5,nt,nt,0.42,nt,nt
COc1ccc(C2C=C(c3ccccc3)Nc3nnnn32)cc1 (stereo not given),-7,-5,nt,-1.3,3,i
O=c1[nH]c(/C=C/c2ccccc2OC(F)F)nc2c1cnn2-c1ccccc1,-2,4,-38,3.2*,-12,i
CCOc1ccc(OCCN2CCCCC2)cc1,-7,4,62*,0.21,0,i
CCN(CC)S(=O)(=O)c1cccc(-c2nnc(SCc3nc4ccccc4s3)o2)c1,-10,-1,87*,nt,-1,i
